From PMC8212709 (Clinical and Translational Science, 2021)
Where two headings read alike, the source gives them in different places.

Experiments:
[1] = target: BTK (Homo sapiens, UniProt Q06187); assay: BTK occupancy assay in whole blood cell lysates; format: in vivo
Outline: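 Healthy subjects in SRD cohorts 1–4 (6 test compound, 2 placebo per cohort) took a single oral dose (0.1 mg starting dose, given as solution) or placebo while fasted. Unoccupied BTK in whole-blood cell lysates was captured by a biotin-modified covalent probe of the test compound. Occupancy was computed per postdose time up to 96 h as 100 − [100 × (BTK concentration ÷ predose BTK concentration)].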

[2] = system: rat collagen‐induced arthritis model; settings: nonclinical, no reference given; cited from earlier work
[3] = rats, nonclinical, no reference given, cited from earlier work
[4] = dogs, nonclinical, no reference given, cited from earlier work
[5] = nonclinical studies, oral solution; no reference given; cited from earlier work
[6] = rat, most sensitive toxicological species; nonclinical, no reference given; cited from earlier work

Sequence of BTK (Q06187 whole entry): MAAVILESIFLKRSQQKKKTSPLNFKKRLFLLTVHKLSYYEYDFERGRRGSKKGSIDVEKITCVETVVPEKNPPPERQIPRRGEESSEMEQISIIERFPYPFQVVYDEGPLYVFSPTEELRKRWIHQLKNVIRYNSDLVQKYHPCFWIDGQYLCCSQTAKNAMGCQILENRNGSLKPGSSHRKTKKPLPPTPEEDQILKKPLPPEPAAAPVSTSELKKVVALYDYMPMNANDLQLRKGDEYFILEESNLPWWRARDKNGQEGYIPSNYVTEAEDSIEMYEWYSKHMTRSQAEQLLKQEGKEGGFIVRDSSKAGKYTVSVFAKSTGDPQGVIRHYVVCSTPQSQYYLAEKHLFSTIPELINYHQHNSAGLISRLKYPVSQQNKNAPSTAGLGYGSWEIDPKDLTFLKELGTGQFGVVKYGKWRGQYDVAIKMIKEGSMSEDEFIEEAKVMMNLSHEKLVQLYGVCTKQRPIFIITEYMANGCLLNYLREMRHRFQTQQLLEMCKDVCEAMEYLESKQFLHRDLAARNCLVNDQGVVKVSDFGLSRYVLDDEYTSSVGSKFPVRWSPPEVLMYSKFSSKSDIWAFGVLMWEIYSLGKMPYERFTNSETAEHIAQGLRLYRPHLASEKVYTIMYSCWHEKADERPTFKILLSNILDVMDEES

## C=CC(=O)N1CC[C@H](Oc2nc(-c3n[nH]c(=O)[nH]3)cc3ccccc23)C1 [TAK‐020]
[1]; SRD, 2.5‐mg and 4.4‐mg doses, longest duration investigated
  duration of BTK occupancy > 70%: > 96 h
[1]; SRD, single doses ≥ 2.5 mg (2.5‐mg and 4.4‐mg), blood
  BTK occupancy, maximum and sustained: > 70%
[1]; single doses of 2.5 and 4.4 mg, postdose
  duration of > 80% BTK occupancy: 72 h
[1]; single doses of 2.5 and 4.4 mg, up to 72 hours postdose
  BTK occupancy (%) of TAK‐020 binding sites: > 80%
[1]; single doses ≥2.5 mg
  duration of BTK saturation: > 24 h
[2]
  median effective dose: 0.31 mg/kg per day
[3]; after oral administration
  terminal disposition phase elimination half‐life (t1/2z): 4.4 to 7.3 h
[3]
  oral bioavailability: 13.2%
[4]; after oral administration
  terminal disposition phase elimination half‐life (t1/2z): 3.8 to 6.7 h
[4]
  oral bioavailability: 8.17%
[5]
  time of peak plasma concentrations postdose: ≤ 2 h
[6]
  no observed adverse effect level exposure limit (total AUC): 63 ng·h/mL
